Results from ChEMBL document CHEMBL1208782, “Synthesis and pharmacological validation of a novel series of non-steroidal FXR agonists” (Bioorg Med Chem Lett, 2010).
pEC50: −log10 of the molar value.

Legend:
[1] = molecular target: T1, Bile acid receptor (Homo sapiens, UniProt Q96RI1); test: Agonist activity at human full length FXR transfected in HEK293 cells coexpressing pTRexDest/pGL2promotor assessed as luciferase activity by direct reporter cellular assay; assay type: functional, cell-based; conditions: read-out: EC50
T1 sequence (Q96RI1 whole entry): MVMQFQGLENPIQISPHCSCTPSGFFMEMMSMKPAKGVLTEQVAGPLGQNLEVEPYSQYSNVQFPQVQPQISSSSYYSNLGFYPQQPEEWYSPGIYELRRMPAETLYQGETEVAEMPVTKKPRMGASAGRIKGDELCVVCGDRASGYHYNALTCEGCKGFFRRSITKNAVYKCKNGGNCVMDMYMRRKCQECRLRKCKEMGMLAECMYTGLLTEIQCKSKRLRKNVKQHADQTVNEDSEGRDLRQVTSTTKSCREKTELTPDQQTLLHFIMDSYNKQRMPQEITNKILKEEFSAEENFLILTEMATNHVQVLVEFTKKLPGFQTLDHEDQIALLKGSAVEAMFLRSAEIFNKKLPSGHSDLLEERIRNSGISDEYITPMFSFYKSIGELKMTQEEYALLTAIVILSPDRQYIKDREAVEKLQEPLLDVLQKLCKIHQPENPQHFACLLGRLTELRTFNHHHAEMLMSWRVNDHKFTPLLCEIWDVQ

[2] = molecular target: T2, Bile acid receptor (Homo sapiens) (UniProt Q96RI1); test: Agonist activity at human full length FXR transfected in HEK293 cells coexpressing pTRexDest/pGL2promotor assessed as luciferase activity by direct reporter cellular assay relative to GW-4064; assay type: functional, cell-based
T2 sequence (whole entry): T1 sequence (Q96RI1 whole entry)

[3] = Drug level in db/db mouse bile measured metabolites as carboxylic acid at 5 mg/kg, po after 240 mins; assay type: ADME, organism-based; set-up: dose 5 mg/kg, route oral; conditions: in vivo, 4 h
[4] = Drug level in db/db mouse bile measured metabolites as glucuronide at 5 mg/kg, po after 240 mins; assay type: ADME, organism-based; set-up: dose 5 mg/kg, route oral; conditions: in vivo, 4 h
[5] = molecular target: T2, Bile acid receptor (Homo sapiens); test: Agonist activity at human […] FXR LBD expressed in HEK293 cells coexpressing GAL4-DNA bindig domain and pFRluc by mammalian one-hybrid assay relative to GW-4064; assay type: functional, cell-based
[6] = Drug level in db/db mouse bile measured metabolites as taurine amide at 5 mg/kg, po after 240 mins; assay type: ADME, organism-based; set-up: dose 5 mg/kg, route oral; conditions: in vivo, 4 h
Summary of the method: (§1)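 Mice got a single dose, 5 mg/kg po or 1 mg/kg iv. Liver and bile were sampled 240 min after dosing. Parent carboxylic acid, its acyl-glucuronide and its taurine amide were quantified separately, in ng/mL. Glucuronide identity was confirmed by glucuronidase digestion of bile or bile extracts, which regenerated the parent.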

[7] = Plasma concentration in db/db mouse at 5 mg/kg, po after 10 mins; assay type: ADME, organism-based; set-up: dose 5 mg/kg, route oral; conditions: read-out: Drug uptake
Summary of the method: (§2)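 Single dose to mice, 5 mg/kg po or 1 mg/kg iv. Plasma was sampled at 5, 10, 30, 90 and 240 min. Only parent compound was measured, in ng/mL.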

[8] = Plasma concentration in db/db mouse at 1 mg/kg, iv after 5 mins; assay type: ADME, organism-based; set-up: dose 1 mg/kg, route intravenous; conditions: read-out: Drug uptake; summary of the method: as §2
[9] = molecular target: T1, Bile acid receptor; test: Agonist activity at human GST-fused FXR LBD assessed as cofactor peptide interaction with receptor ligand binding domain by FRET assay
[10] = Plasma concentration in db/db mouse at 5 mg/kg, po after 5 mins; assay type: ADME, organism-based; set-up: dose 5 mg/kg, route oral; conditions: read-out: Drug uptake; summary of the method: as §2
[11] = system: Liver; test: Drug level in db/db mouse liver measured metabolites as glucuronide at 1 mg/kg, iv after 240 mins; assay type: ADME, organism-based; set-up: dose 1 mg/kg, route intravenous; conditions: in vivo, 4 h; summary of the method: as §1
[12] = molecular target: T1, Bile acid receptor; test: Agonist activity at human […] FXR LBD expressed in HEK293 cells coexpressing GAL4-DNA bindig domain and pFRluc by mammalian one-hybrid assay; assay type: functional, cell-based; conditions: read-out: EC50
[13] = system: Liver; test: Drug level in db/db mouse liver measured metabolites as carboxylic acid at 5 mg/kg, po after 240 mins; assay type: ADME, organism-based; set-up: dose 5 mg/kg, route oral; conditions: in vivo, 4 h; summary of the method: as §1
[14] = Plasma concentration in db/db mouse at 1 mg/kg, iv after 90 mins; assay type: ADME, organism-based; set-up: dose 1 mg/kg, route intravenous; conditions: read-out: Drug uptake; summary of the method: as §2
[15] = Plasma concentration in db/db mouse at 1 mg/kg, iv after 30 mins; assay type: ADME, organism-based; set-up: dose 1 mg/kg, route intravenous; conditions: read-out: Drug uptake; summary of the method: as §2
[16] = Clearance in db/db mouse at 5 mg/kg, po; assay type: ADME, organism-based; set-up: dose 5 mg/kg, route oral; conditions: in vivo
Summary of the method: (§3)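 Mice received a single dose of 5 mg/kg po or 1 mg/kg iv. Plasma was sampled at 5, 10, 30, 90 and 240 min and the parent compound alone was measured (ng/mL). Clearance (mL/h/kg), Vd (mL/kg) and oral bioavailability were derived from these plasma profiles.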

[17] = Plasma concentration in db/db mouse at 5 mg/kg, po after 30 mins; assay type: ADME, organism-based; set-up: dose 5 mg/kg, route oral; conditions: read-out: Drug uptake; summary of the method: as §2
[18] = molecular target: T2, Bile acid receptor (Homo sapiens); test: Agonist activity at human GST-fused FXR LBD assessed as cofactor peptide interaction with receptor ligand binding domain by FRET assay relative to GW-4064
[19] = system: Liver; test: Drug level in db/db mouse liver measured metabolites as glucuronide at 5 mg/kg, po after 240 mins; assay type: ADME, organism-based; set-up: dose 5 mg/kg, route oral; conditions: in vivo, 4 h; summary of the method: as §1
[20] = Drug level in db/db mouse bile measured metabolites as taurine amide at 1 mg/kg, iv after 240 mins; assay type: ADME, organism-based; set-up: dose 1 mg/kg, route intravenous; conditions: in vivo, 4 h; summary of the method: as §1
[21] = Drug level in db/db mouse bile measured metabolites as carboxylic acid at 1 mg/kg, iv after 240 mins; assay type: ADME, organism-based; set-up: dose 1 mg/kg, route intravenous; conditions: in vivo, 4 h
[22] = Drug level in db/db mouse bile measured metabolites as glucuronide at 1 mg/kg, iv after 240 mins; assay type: ADME, organism-based; set-up: dose 1 mg/kg, route intravenous; conditions: in vivo, 4 h
[23] = system: Liver; test: Drug level in db/db mouse liver measured metabolites as taurine amide at 5 mg/kg, po after 240 mins; assay type: ADME, organism-based; set-up: dose 5 mg/kg, route oral; conditions: in vivo, 4 h; summary of the method: as §1
[24] = Oral bioavailability in db/db mouse at 5 mg/kg, po; assay type: ADME, organism-based; conditions: in vivo
Summary of the method: (§4)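 Derived from the single-dose mouse plasma time courses of parent compound, 5-240 min. Dosing was 5 mg/kg po or 1 mg/kg iv. Volume of distribution is in mL/kg, clearance in mL/h/kg, and oral bioavailability in %.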

[25] = Clearance in db/db mouse at 1 mg/kg, iv; assay type: ADME, organism-based; set-up: dose 1 mg/kg, route intravenous; conditions: in vivo; summary of the method: as §3
[26] = system: Liver; test: Drug level in db/db mouse liver measured metabolites as carboxylic acid at 1 mg/kg, iv after 240 mins; assay type: ADME, organism-based; set-up: dose 1 mg/kg, route intravenous; conditions: in vivo, 4 h; summary of the method: as §1
[27] = system: Liver; test: Drug level in db/db mouse liver measured metabolites as taurine amide at 1 mg/kg, iv after 240 mins; assay type: ADME, organism-based; set-up: dose 1 mg/kg, route intravenous; conditions: in vivo, 4 h; summary of the method: as §1
[28] = Plasma concentration in db/db mouse at 5 mg/kg, po after 90 mins; assay type: ADME, organism-based; set-up: dose 5 mg/kg, route oral; conditions: read-out: Drug uptake; summary of the method: as §2
[29] = Plasma concentration in db/db mouse at 1 mg/kg, iv after 240 mins; assay type: ADME, organism-based; set-up: dose 1 mg/kg, route intravenous; conditions: read-out: Drug uptake; summary of the method: as §2
[30] = system: Mus musculus; test: Volume of distribution in db/db mouse at 1 mg/kg, iv; assay type: ADME, organism-based; set-up: dose 1 mg/kg, route intravenous; conditions: in vivo; summary of the method: as §4
[31] = Plasma concentration in db/db mouse at 1 mg/kg, iv after 10 mins; assay type: ADME, organism-based; set-up: dose 1 mg/kg, route intravenous; conditions: read-out: Drug uptake; summary of the method: as §2

CN(Cc1ccc(C(=O)NCCS(=O)(=O)O)cc1)c1ccc(OCc2c(-c3c(Cl)cccc3Cl)noc2C2CC2)nc1C(F)(F)F
pEC50 [1]: 6.03
Efficacy [2]: 49%
Drug uptake [3]: 32 ng/mL
Drug uptake [4]: 1055 ng/mL
Efficacy [5]: 57%
Drug uptake [6]: 32442 ng/mL
concentration at 10 min [7]: 3 ng/mL
concentration at 5 min [8]: 72 ng/mL
pEC50 [9]: 7.85
concentration at 5 min [10]: 1 ng/mL
Drug uptake [11]: 7 ng/mL
pEC50 [12]: 5.85
Drug uptake [13]: 6 ng/mL
concentration at 1.5 h [14]: 19 ng/mL
concentration at 0.5 h [15]: 3 ng/mL
CL/F [16]: 3280 mL/min/kg
concentration at 0.5 h [17]: 6 ng/mL
Efficacy [18]: 105%
Drug uptake [19]: 30 ng/mL
Drug uptake [20]: 24151 ng/mL
Drug uptake [21]: 12 ng/mL
Drug uptake [22]: 169 ng/mL
Drug uptake [23]: 262 ng/mL
bioavailability [24]: 5.8%
clearance [25]: 190 mL/min/kg
Drug uptake [26]: 8 ng/mL
Drug uptake [27]: 350 ng/mL
concentration at 1.5 h [28]: 12 ng/mL
concentration at 4 h [29]: 8 ng/mL
Vd [30]: 31.7 L/kg
concentration at 10 min [31]: 59 ng/mL

CC(C)c1onc(-c2c(Cl)cccc2Cl)c1COc1ccc(N(C)Cc2cccc(C(=O)NCCOP(=O)(O)O)c2)c(C(F)(F)F)n1
pEC50 [1]: 6.67
Efficacy [2]: 61%
Efficacy [5]: 48%
pEC50 [9]: 7.44
pEC50 [12]: 6.34
Efficacy [18]: 114%

O=C(O)c1ccc(OCc2ccc(OCc3c(-c4c(Cl)cccc4Cl)noc3C3CC3)nc2C(F)(F)F)cc1
pEC50 [1]: 7.42
Efficacy [2]: 42%
Efficacy [5]: 59%
pEC50 [9]: 7.12
pEC50 [12]: 7.02
Efficacy [18]: 86%

CC(C)c1onc(-c2c(Cl)cccc2Cl)c1COc1ccc(NCc2ccc(C(=O)O)cc2)c(C(F)(F)F)n1
pEC50 [1]: 7.00
Efficacy [2]: 45%
Efficacy [5]: 48%
pEC50 [9]: 6.79
pEC50 [12]: 6.40
Efficacy [18]: 97%

CC(C)c1onc(-c2c(Cl)cccc2Cl)c1COc1ccc(N(C)Cc2ccc(OCC(=O)O)cc2)c(C(F)(F)F)n1
pEC50 [1]: 7.72
Efficacy [2]: 59%
Efficacy [5]: 69%
pEC50 [9]: 7.46
pEC50 [12]: 6.67
Efficacy [18]: 90%

CC(C)c1onc(-c2c(Cl)cccc2Cl)c1COc1ccc(N(C)C(=O)c2ccc(C(=O)O)cc2)c(C(F)(F)F)n1
pEC50 [1]: 6.68
Efficacy [2]: 63%
Efficacy [5]: 36%
pEC50 [9]: 6.63
pEC50 [12]: 6.50
Efficacy [18]: 101%

CC(Nc1ccc(C(=O)O)cc1)c1ccc(OCc2c(-c3c(Cl)cccc3Cl)noc2C2CC2)nc1C(F)(F)F (configuration not stated)
pEC50 [1]: 6.69
Efficacy [2]: 49%
Efficacy [5]: 59%
pEC50 [9]: 7.00
pEC50 [12]: 6.48
Efficacy [18]: 99%
